An excerpt weighted towards active compounds, which were near 2.5% of everything screened.
SENP8 block-1 – blocks human SENP8 cleavage of Nedd8 substrate; 0.64% of 360,000 active; inhibition, % at 20 µM; recombinant SENP8, Nedd8 substrate fluorescence; Q96LD8; in the data active = inhibition mostly above about 40%, no sharp cut-off; inactive = mostly below about 27%
SENP1 FRET inh – SENP1 (human) catalytic domain inhibition; Q9P0U3; recombinant SENP1 catalytic domain, CyPet-SUMO1-YPet FRET cleavage; inhibition, % at 10 µM; 0.21% of 360,000 active;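 active = inhibition at least 30% at 10 µM, raw YFP signal under a set limit, fluorescence ratio 0.5 to 1.5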;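 note: 0% = enzyme with DMSO and 100% = no enzyme wells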
Target sequence (Q9P0U3 419-644 limits assumed): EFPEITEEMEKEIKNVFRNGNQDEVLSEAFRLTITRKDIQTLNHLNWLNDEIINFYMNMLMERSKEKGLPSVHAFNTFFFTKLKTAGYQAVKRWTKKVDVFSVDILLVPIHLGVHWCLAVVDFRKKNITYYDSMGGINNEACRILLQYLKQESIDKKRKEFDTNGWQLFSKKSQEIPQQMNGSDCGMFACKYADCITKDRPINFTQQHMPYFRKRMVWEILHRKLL
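Test system: human SENP1 catalytic domain; medium: Tris pH 8 buffer plus EDTA, NaCl, BME, BSA, NP40, catalase; incubation: 50 min reaction at room temperature; technique: FRET, CFP and YFP emission; controls: no-enzyme low control and enzyme-plus-DMSO high control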
SENP6 block – inhibitors of human SENP6 protease; Q9GZR1; 1.8% of 330,000 active; inhibition, % at 10 µM; Recombinant SENP6 catalytic domain, aminoluciferin luminescence;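 active = inhibition above about 50% at the single tested dose, limit read from the data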;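 note: plate controls were DMSO wells with enzyme for no effect and DMSO wells lacking enzyme for full effect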
SENP8 block-2 – SENP8 protease inhibition; Q96LD8; purified SENP8, Z-RLRGG-aminoluciferin cleavage, luminescence; 1.2% of 330,000 active; AID 2540; inhibition, % at 10 µM; in the data active = inhibition above about 50%
SENP7 block – inhibitors of human SENP7 protease; inhibition, % at 5 µM; Q9BQF6; recombinant SENP7, Z-RLRGG-aminoluciferin luminescence, 40 min; 1.5% of 330,000 active;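 active = inhibition above about 50% at the single test dose, limit read from the data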;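 note: plate controls were DMSO with enzyme for no effect and no enzyme buffer wells for full effect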
SENP8 confirm – human SENP8 inhibition, confirmed | shares compounds with SENP7 block | AID 488912 | Recombinant SENP8, Z-RLRGG-aminoluciferin luminescence, 60 min | 40% of 6,200 active | inhibition, % at 12.5 µM;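 active = mean inhibition across replicates above about 50%, limit read from the data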
SENP6 confirm – human SENP6 inhibition, confirmed. recombinant SENP6, Z-RLRGG-aminoluciferin luminescence. 58% of 6,200 active. AID 488915. inhibition, % at 12.5 µM. shares compounds with SENP7 block
SENP7 confirm – confirmation of human SENP7 protease inhibitors. 69% of 6,200 active. recombinant SENP7, Z-RLRGG-aminoluciferin luminescence, 40 min. inhibition, % at 12.5 µM. AID 488917. shares compounds with SENP7 block
Casp3 select – caspase-3 inhibition (SENP selectivity assay); shares compounds with SENP7 block; purified caspase-3, Z-DEVD-aminoluciferin luminescence, 60 min; inhibition, % at 12.5 µM; 60% of 6,200 active;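 active = mean inhibition above about 50%, limit read from the data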;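 note: plate controls were enzyme with DMSO for no effect and wells without caspase-3 for full effect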
Target sequence (P42574 28-227 limits assumed): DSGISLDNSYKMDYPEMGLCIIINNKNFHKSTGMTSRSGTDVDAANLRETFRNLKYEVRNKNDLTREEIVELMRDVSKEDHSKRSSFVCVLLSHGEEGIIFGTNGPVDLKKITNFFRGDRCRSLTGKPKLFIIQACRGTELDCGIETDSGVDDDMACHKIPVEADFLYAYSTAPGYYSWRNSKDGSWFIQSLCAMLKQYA
Luc interf – counter-screen for SENP inhibitors: luminescence interference. inhibition, % at 12.5 µM. shares compounds with SENP7 block. 39% of 6,200 active. Pre-incubated SENP8/Z-RLRGG-aminoluciferin, luciferase luminescence interference;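 active = mean inhibition above about 50% when retested at one dose, limit read from the data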;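 note: plate controls were DMSO wells with completed reaction for no effect and substrate without enzyme for full effect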
An asterisk follows results filed as active; i = inactive; / = not tested or not shown.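 Rule for the calls, unless noted: active = mean inhibition above about 50% in the one-dose retest (limit read from the data); inactive = the rest.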

SMILES	SENP8 block-1	SENP1 FRET inh	SENP6 block	SENP8 block-2	SENP7 block	SENP8 confirm	SENP6 confirm	SENP7 confirm	Casp3 select	Luc interf
N/C(=N\OC(=O)c1ccc2ccccc2c1)c1ccccn1	-20	3	94*	96*	101*	95*	97*	102*	98*	27
Cc1ccc(-c2csc(NC(=O)c3ccc(Br)cc3)c2C(=O)O)cc1	-168	3	71*	86*	11	-8	87*	74*	76*	29
C/C(CC1CC2=C(CC1(C)C)C(C)(C)CCC2)=N\NC(N)=S (stereo not given)	1	0	-6	6	7	/	/	/	/	/
COc1cccc(-c2cc(C(F)(F)F)c(C#N)c(=O)[nH]2)c1	-443	-174	85*	85*	35	-14	70*	85*	70*	77*
NC(CC(=O)OC1CCCCC1)C(=O)OC1CCCCC1 (stereo not given)	12	-1	77*	2	5	-5	-8	-8	-4	-4
COc1ccccc1NC(=O)COC(=O)/C=C/c1ccc2c(c1)OCO2	-312	1	8	-2	-4	/	/	/	/	/
Cc1ccc(C2CC(c3ccccc3)=NN2c2ccccc2)o1 (stereo not given)	-386	-62	43	7	55*	3	1	6	5	2
CCN(CC)CCCn1c2c(c(SCC(=O)Nc3ccccc3Cl)nc1=O)CCC2	5	-1	-19	0	7	/	/	/	/	/
COc1cccc(-c2nc3nc(C)cc(C)n3c2NC2CCCC2)c1	-32	-5	/	/	/	/	/	/	/	/
Clc1ccccc1-c1ncc(-c2ccccc2)o1	-416	2	91*	88*	92*	79*	92*	99*	79*	84*
Nc1[nH]n(-c2ccccc2)c(=O)c1N=Nc1ccccc1	28	0	72*	43	67*	-4	45	83*	42	-6
CCc1cc[n+](C2=C([O-])c3ccccc3C(=O)/C2=N\S(=O)(=O)c2cccs2)cc1	90*	9	84*	53*	47	36	80*	49	22	3
Clc1ccccc1Cc1noc(CN2CCN(Cc3ccccn3)CC2)n1	2	-24	-16	4	-5	/	/	/	/	/
Cc1c(C(=O)Nc2cccnc2)oc2ccc(Br)cc12	6	1	35	13	13	/	/	/	/	/
Cn1c(=O)c2cc(NCc3ccccc3)nnc2n(C)c1=O	-83	-25	81*	80*	5	-3	-2	-5	-4	-8
c1ccc2cc(OCc3nc4ccccc4[nH]3)ccc2c1	5	1	87*	80*	77*	47	68*	95*	66*	40
CCCOc1ccc(C(=O)Nc2ccc(Cl)cn2)cc1	7	2	78*	71*	84*	21	23	50*	40	20
Cc1nc(N=Nc2ccc(O)cc2)n[nH]1	21	1	75*	45	58*	58*	53*	86*	87*	63*
COc1cc(N=Nc2ccc3ccccc3c2)ccc1O	6	2	97*	94*	95*	94*	96*	101*	73*	94*
COc1cccc(-c2ccccc2C2=CC(=O)CC(C)(C)C2=O)c1	14	0	/	/	/	/	/	/	/	/
COc1ccc(-c2cc(-c3ccccc3)n[nH]2)c(O)c1	-3	2	68*	66*	65*	74*	72*	90*	28	72*
CC(c1ccco1)N(C(=O)COc1ccc(Cl)cc1)c1ccccn1 (stereo not given)	-5	-5	50*	18	2	30	22	18	53*	51*
Nc1cccc(-c2cn3cc(C(F)(F)F)cc(Cl)c3n2)c1	-28	1	82*	70*	86*	84*	84*	97*	86*	86*
CCOc1ccc(/C=C2\SC(=S)NC2=O)cc1OC	35	-12	-6	6	-6	/	/	/	/	/
O=C(O)c1cc(O)c2c(c1)[C@H]([C@H]1c3cc(C(=O)O)cc(O)c3C(=O)c3c(O[C@@H]4O[C@H](CO)[C@@H](O)[C@H](O)[C@H]4O)cccc31)c1cccc(OC3O[C@H](CO)[C@@H](O)[C@H](O)[C@H]3O)c1C2=O (stereo not given in full)	10	27	-70	23	-56	/	/	/	/	/
SMILES	SENP8 block-1	SENP1 FRET inh	SENP6 block	SENP8 block-2	SENP7 block	SENP8 confirm	SENP6 confirm	SENP7 confirm	Casp3 select	Luc interf
Nc1ccc(-c2nc3c(ccc4ccccc43)[nH]2)cc1	i	-44	59*	31	31	24	21	37	18	-3
CC(C)c1ccc(/C=N/NC(=O)c2cccc(Cl)c2)cc1	0	1	/	/	/	/	/	/	/	/
OC(CNCc1ccccc1)Cn1ccc2ccccc21 (stereo not given)	-5	-20	-21	-13	-9	/	/	/	/	/
COc1ccc(/C=N/N2CCN(c3ccccc3OC)CC2)cc1Br	20	-1	59*	32	12	39	42	76*	19	8
COc1ccc(C(C[N+](=O)[O-])c2c(C)cc3ccccn23)cc1 (stereo not given)	-32	-19	-18	37	5	/	/	/	/	/
COc1ccc(-c2cnn(-c3ccccc3)c2N)cc1OC	28	1	-14	-12	-4	/	/	/	/	/
COc1cccc(-c2nnc(NC(=O)c3cccc(F)c3)o2)c1	15	3	60*	56*	33	4	4	4	15	2
CCOC(=O)c1c(CSc2ccc(C)cc2)oc2ccc(O)cc12	13	0	1	2	2	/	/	/	/	/
CC1CCCCC1NC(=O)c1cccc(NC2=NC3CS(=O)(=O)CC3S2)c1 (stereo not given)	2	-3	-8	4	7	/	/	/	/	/
CN(C)c1ccc(N=Nc2ccc(C(=O)O)cc2)cc1	-22	18	93*	86*	87*	89*	91*	101*	73*	58*
CCOC(=O)c1cnc2cc(-c3ccc(Cl)cc3)nn2c1N	-102	-2	-5	-12	15	/	/	/	/	/
O=C(Nc1ccc2c(c1)CCC2)c1ncoc1-c1ccccc1F	9	1	-23	-9	-1	/	/	/	/	/
Cc1cccc(-c2cc3c(nn2)-c2ccccc2C3=O)c1	32	1	90*	95*	100*	32	74*	88*	83*	34

Bioassay records (PubChem BioAssay)
